Measurements: ChEMBL document CHEMBL1135976, “Antimalarial activity of yingzhaosu A analogues” (J Med Chem, 2002)

Assays:
FM3A [1] = experiment: Percent inhibition of growth against mouse mammary FM3A cells; assay type: cell-based; parameters: concentration or dose not given beside the values
Outline: (§1)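 Mouse mammary tumor FM3A cells in culture served as the mammalian cytotoxicity counterscreen. EC50 was determined; where no activity was found at 10 μM, percent growth inhibition at that concentration was given.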

FM3A [2] = experiment: Effective concentration against mouse mammary FM3A cells; assay type: ADME, cell-based; outline: as §1
[3] = Selectivity as the ratio of EC50 value for FM3A cells to that of Plasmodium falciparum.; assay type: functional
Outline: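 Selectivity was taken as the mean EC50 in FM3A cells divided by the mean EC50 against P. falciparum FCR-3.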

Plasmodium falciparum = experiment: In vitro antimalarial activity against Plasmodium falciparum; assay type: functional, organism-based
Outline: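 Chloroquine-sensitive P. falciparum FCR-3 strain cultured in vitro. EC50 was determined.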

Mus musculus [4] = experiment: Mice survival days reported after intramuscular administration; assay type: ADME, organism-based; settings: in vivo, im
Outline: (§2)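 P. berghei NK 65 strain in mice, five per group. Compounds in olive oil were given ip or im once daily on days 0–3, starting on the day of infection. Parasitemia was read on day 4 from Giemsa-stained tail blood smears, counting 1×10^4 erythrocytes per film, and suppression calculated against DMSO sham-treated infected controls. Survival was recorded in days. Values are means of five mice, one test.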

Mus musculus [5] = experiment: Mice survival days reported after intraperitoneal administration; assay type: ADME, organism-based; settings: in vivo, ip; outline: as §2
Plasmodium berghei = experiment: Antimalarial activity against Plasmodium berghei infected mice (Mus musculus) after intramuscular administration at a dose 100 mg/kg/day; assay type: ADME, organism-based; parameters: route intramuscular; settings: im; outline: as §2

SMILES | Inhibition (FM3A [1]) [%] | EC50 (FM3A [2]) [µM] | Selectivity [3] | EC50 (Plasmodium falciparum) [µM] | Survival (Mus musculus [4]) [days] | Survival (Mus musculus [5]) [days] | inhibition at 100 mg/kg (Plasmodium berghei) [%]
CC12CCC[C@H](C1)C(C)(CI)O2 (some centres not stated) | 0 | > 48 | >48 | 1 | – | – | –
COC12CCC[C@@H](C1)C(I)C(C)(C)OO2 (some centres not stated) | 10 | > 64 | >4 | 15 | – | – | –
CCOC(=O)C(I)C12CCCC(C1)C(C)(C)OO2 (configuration not stated) | – | 3.1 | 282 | 0.011 | 9.8 | 6.5 | 80
CC1(C)OOC2(CI)CCCC1C2 (configuration not stated) | – | 68 | 1700 | 0.04 | 9.6 | 7 | 99
COC12C[C@H](CC[C@@H]1C)C(C)(CI)OO2 (some centres not stated) | 8 | > 54 | >27 | 2 | – | – | –
COC12CCC[C@H](CC(C)(CI)OO1)C2 (some centres not stated) | 6 | > 80 | >32 | 2.5 | – | – | –
CC12CCC[C@@H](C1)C(C)(CI)OO2 (some centres not stated) | 10 | > 84 | >6462 | 0.013 | – | – | –
CC1(CI)C[C@H]2CCCCC2O1 (some centres not stated) | 34 | > 210 | >2 | 120 | – | – | –
COC12CCC[C@@H](C1)C(C)(CI)OO2 (some centres not stated) | 19 | > 70 | >41 | 1.7 | – | – | –
CC1(C)OC2(CI)CCCC1C2 (configuration not stated) | 10 | > 84 | >14 | 5.8 | – | – | –
CC1(CI)C[C@H]2CCCC(C2)OO1 (some centres not stated) | 47 | > 96 | >32 | 3 | – | – | –
CC1(CI)C[C@H]2CCCC[C@@H]2OO1 (relative stereo) | – | 66 | 44 | 1.5 | – | – | –
C[C@@H]1CC[C@H]2[C@@H](C)C(=O)O[C@@H]3O[C@@]4(C)CC[C@@H]1[C@]32OO4 [ARTEMISININ] | – | – | 1000 | – | – | – | –
